Laboratory results reported in ChEMBL document CHEMBL5360580 (Eur J Med Chem, 2023).
pEC50: −log10 of the molar value. Calls of active or inactive are those of the source. No cut-off for these calls is given here.

Key:
[1] = tested on: SARS-CoV-2; experiment: Antiviral activity against SARS-CoV-2 infected in African green monkey Vero E6 cells assessed as inhibition of viral replication at 1 uM incubated for 24 hrs by IFA assay relative to control; assay type: functional; conditions: Severe acute respiratory syndrome coronavirus 2, Vero C1008
[2] = Subacute toxicity in ICR mouse assessed as change in body weight at 50 to 200 mg/kg, po qd administered for 10 days; assay type: organism-based; conditions: in vivo, 240 h, dose 50-200 mg/kg, time 10 day
How it was run: (§1)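 Male ICR mice (18–20 g), ten per group, received oral doses once daily for ten days, with a control group alongside. Body weight, food intake and behaviour were observed daily. Animals were fasted before dissection, and heart, liver, spleen, lung, kidney and administration site were collected for organ weight and histology.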

[3] = Subacute toxicity in ICR mouse assessed as change in lung histology at 50 to 200 mg/kg, po qd administered for 10 days; assay type: organism-based; conditions: in vivo, 240 h, dose 50-200 mg/kg, time 10 day; how it was run: as §1
[4] = Selectivity index, ratio of CC50 for cytotoxicity against African green monkey Vero E6 to EC50 for antiviral activity against SARS-CoV-2 infected in African green monkey Vero E6 cells; assay type: toxicity, cell-based, Vero C1008; conditions: read-out: Ratio CC50/EC50
[5] = Cmax in ICR mouse at 30 mg/kg, po measured upto 24 hrs by LC-MS/MS analysis; assay type: ADME, organism-based; set-up: dose 30 mg/kg, time < 24 hrs, route po; conditions: in vivo
How it was run: (§2)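 Male-unspecified ICR (CD-1) mice, N = 3 per group, were fasted 12 h. Compound in DMSO/0.5% HMPC (5/95, v/v) was given orally at 30 mg/kg or intravenously at 2.5 mg/kg. Femoral-vein blood was drawn at 0.25, 0.5, 1, 2, 4, 8 and 24 h, and serum analyte levels were measured by LC-MS/MS.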

[6] = Observed AUC (0 to infinity) in ICR mouse at 2.5 mg/kg, iv measured upto 24 hrs by LC-MS/MS analysis; assay type: ADME, organism-based; set-up: dose 2.5 mg/kg, time < 24 hrs, route iv; conditions: in vivo; how it was run: as §2
[7] = Aqueous solubility of compound at 0.5 mg/mL in presence of acetonitrile by HPLC analysis; assay type: physicochemical; conditions: buffer
How it was run: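 Compound was suspended in water, vortexed vigorously and filtered through a 0.22 μm membrane. The filtrate was diluted 2-fold with 80% acetonitrile and analysed by reversed-phase amide HPLC. Concentration was read against a standard curve prepared from a 0.5 mg/mL solution in 80% acetonitrile. Single determination.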

[8] = AUClast in ICR mouse at 2.5 mg/kg, iv measured upto 24 hrs by LC-MS/MS analysis; assay type: ADME, organism-based; set-up: dose 2.5 mg/kg, time < 24 hrs, route iv; conditions: in vivo; how it was run: as §2
[9] = tested on: SARS-CoV-2; experiment: Antiviral activity against SARS-CoV-2 infected in African green monkey Vero E6 cells assessed as inhibition of viral replication incubated for 24 hrs by IFA assay; assay type: functional, organism-based; conditions: Severe acute respiratory syndrome coronavirus 2, Vero C1008, 24 h
[10] = Half life in ICR mouse at 30 mg/kg, po measured upto 24 hrs by LC-MS/MS analysis; assay type: ADME, organism-based; conditions: in vivo; how it was run: as §2
[11] = tested on: Vero C1008; experiment: Downregulation of BECN1 level in African green monkey Vero E6 cells at 10 uM measured after 16 hrs by Western blotting analysis; assay type: functional, cell-based; conditions: Chlorocebus sabaeus
How it was run: (§3)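 Vero-E6 cells in DMEM with 10% FBS were cultured overnight at 37 °C, 5% CO2, then treated with a concentration series for 16 h. Lysates were made in RIPA on ice and equalised for protein by BCA. Blots were probed for SKP2 or Beclin-1 plus β-actin and detected by ECL. The band-intensity ratio to β-actin was normalised to DMSO control.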

[12] = Subacute toxicity in ICR mouse assessed as change in organ weight at 50 to 200 mg/kg, po qd administered for 10 days; assay type: organism-based; conditions: in vivo, 240 h, dose 50-200 mg/kg, time 10 day; how it was run: as §1
[13] = Observed AUC (0 to infinity) in ICR mouse at 30 mg/kg, po measured upto 24 hrs by LC-MS/MS analysis; assay type: ADME, organism-based; set-up: dose 30 mg/kg, time < 24 hrs, route po; conditions: in vivo; how it was run: as §2
[14] = tested on: Vero C1008; experiment: Downregulation of BECN1 level in African green monkey Vero E6 cells at 1 to 3 uM measured after 16 hrs by Western blotting analysis; assay type: functional, cell-based; conditions: Chlorocebus sabaeus, dose 1-3 µM; how it was run: as §3
[15] = Observed MRT (0 to infinity) in ICR mouse at 2.5 mg/kg, iv measured upto 24 hrs by LC-MS/MS analysis; assay type: ADME, organism-based; conditions: in vivo; how it was run: as §2
[16] = Subacute toxicity in ICR mouse assessed as change in liver histology at 50 to 200 mg/kg, po qd administered for 10 days; assay type: organism-based; conditions: in vivo, 240 h, dose 50-200 mg/kg, time 10 day; how it was run: as §1
[17] = Half life in ICR mouse at 2.5 mg/kg, iv measured upto 24 hrs by LC-MS/MS analysis; assay type: ADME, organism-based; conditions: in vivo; how it was run: as §2
[18] = Subacute toxicity in ICR mouse assessed as mortality at 50 to 200 mg/kg, po qd administered for 10 days; assay type: organism-based; conditions: in vivo, 240 h, dose 50-200 mg/kg, time 10 day; how it was run: as §1
[19] = Oral bioavailability in ICR mouse at 30 mg/kg measured upto 24 hrs by LC-MS/MS analysis; assay type: ADME, organism-based; conditions: in vivo; how it was run: as §2
[20] = Subacute toxicity in ICR mouse assessed as change in kidney histology at 50 to 200 mg/kg, po qd administered for 10 days; assay type: organism-based; conditions: in vivo, 240 h, dose 50-200 mg/kg, time 10 day; how it was run: as §1
[21] = tested on: Vero C1008; experiment: Downregulation of SKP2 level in African green monkey Vero E6 cells at 0.3 to 10 uM measured after 16 hrs by Western blotting analysis; assay type: functional, cell-based; conditions: Chlorocebus sabaeus, dose 0.3-10 µM; how it was run: as §3
[22] = AUClast in ICR mouse at 30 mg/kg, po measured upto 24 hrs by LC-MS/MS analysis; assay type: ADME, organism-based; set-up: dose 30 mg/kg, time < 24 hrs, route po; conditions: in vivo; how it was run: as §2
[23] = Observed MRT (0 to infinity) in ICR mouse at 30 mg/kg, po measured upto 24 hrs by LC-MS/MS analysis; assay type: ADME, organism-based; conditions: in vivo; how it was run: as §2
[24] = tested on: Vero C1008; experiment: Cytotoxicity against African green monkey Vero E6 cells assessed as reduction in cell viability measured after 48 hrs by CCK-8 assay; assay type: toxicity, cell-based; conditions: chlorocebus sabaeus, vero c1008, 48 h
[25] = Subacute toxicity in ICR mouse assessed as change in spleen histology at 50 to 200 mg/kg, po qd administered for 10 days; assay type: organism-based; conditions: in vivo, 240 h, dose 50-200 mg/kg, time 10 day; how it was run: as §1
[26] = Subacute toxicity in ICR mouse assessed as change in heart histology at 50 to 200 mg/kg, po qd administered for 10 days; assay type: organism-based; conditions: in vivo, 240 h, dose 50-200 mg/kg, time 10 day; how it was run: as §1
[27] = Prodrug conversion in ICR mouse plasma assessed as half life of compound 5-chloro-4-fluoro-2-hydroxy-N-(4-(trifluoromethoxy)phenyl)benzamide at 30 mg/kg, po and 2.5 mg/kg, iv measured upto 24 hrs by LC-MS/MS analysis; assay type: ADME, organism-based; conditions: in vivo
How it was run: (§4)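 Prodrugs were given to fasted ICR (CD-1) mice (N = 3) in DMSO/0.5% HMPC (5/95), at 30 mg/kg po or 2.5 mg/kg iv. Serum from femoral-vein blood taken 0.25–24 h was analysed by LC-MS/MS for the released parent compound, with mole correction applied to the parameters.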

[28] = Prodrug conversion in ICR mouse plasma assessed as AUClast of compound 5-chloro-4-fluoro-2-hydroxy-N-(4-(trifluoromethoxy)phenyl)benzamide at 30 mg/kg, po and 2.5 mg/kg, iv measured upto 24 hrs by LC-MS/MS analysis; assay type: ADME, organism-based; set-up: dose 30 mg/kg, time < 24 hrs, route po; conditions: in vivo; how it was run: as §4
[29] = Prodrug conversion in ICR mouse plasma assessed as Cmax of compound 5-chloro-4-fluoro-2-hydroxy-N-(4-(trifluoromethoxy)phenyl)benzamide at 30 mg/kg, po and 2.5 mg/kg, iv measured upto 24 hrs by LC-MS/MS analysis; assay type: ADME, organism-based; set-up: time < 24 hrs, dose 30 mg/kg, route po; conditions: in vivo; how it was run: as §4
[30] = Prodrug conversion in ICR mouse plasma assessed as oral bioavailability of compound 5-chloro-4-fluoro-2-hydroxy-N-(4-(trifluoromethoxy)phenyl)benzamide at 30 mg/kg measured upto 24 hrs by LC-MS/MS analysis; assay type: ADME, organism-based; conditions: in vivo; how it was run: as §4
[31] = Prodrug conversion in ICR mouse plasma assessed as Observed AUC (0 to infinity) of compound 5-chloro-4-fluoro-2-hydroxy-N-(4-(trifluoromethoxy)phenyl)benzamide at 30 mg/kg, po and 2.5 mg/kg, iv measured upto 24 hrs by LC-MS/MS analysis; assay type: ADME, organism-based; set-up: time < 24 hrs, dose 30 mg/kg, route po; conditions: in vivo; how it was run: as §4
[32] = Prodrug conversion in ICR mouse plasma assessed as Observed MRT (0 to infinity) of compound 5-chloro-4-fluoro-2-hydroxy-N-(4-(trifluoromethoxy)phenyl)benzamide at 30 mg/kg, po and 2.5 mg/kg, iv measured upto 24 hrs by LC-MS/MS analysis; assay type: ADME, organism-based; conditions: in vivo; how it was run: as §4
[33] = tested on: SARS-CoV-2; experiment: Antiviral activity against SARS-CoV-2 infected in African green monkey Vero E6 cells assessed as inhibition of viral replication at 5 uM incubated for 24 hrs by IFA assay relative to control; assay type: functional; conditions: Severe acute respiratory syndrome coronavirus 2, Vero C1008
[34] = Cmax in ICR mouse at 2.5 mg/kg, iv measured upto 24 hrs by LC-MS/MS analysis; assay type: ADME, organism-based; set-up: dose 2.5 mg/kg, time < 24 hrs, route iv; conditions: in vivo; how it was run: as §2

CC(=O)c1cc(Cl)cc(C(=O)Nc2ccc(C(F)(F)F)cc2)c1O
inhibition at 1 µM [1]: 50%

O=C(Nc1ccc(OC(F)(F)F)cc1)c1cc(Cl)c(F)cc1O
Activity [2]: Non-Toxic
Activity [3]: Non-Toxic
selectivity ratio [4]: 4.73
Cmax [5]: 2376 ng/mL
AUC ([6]; 24 h): 3678 ng·h/mL
solubility [7]: 0.1 µg/mL
AUClast ([8]; 24 h): 3646 ng·h/mL
pEC50 [9]: 6.00
t1/2 [10]: 3.33 h
Activity [11]: Active
Activity [12]: Non-Toxic
AUC [13]: 5579 ng·h/mL
Activity [14]: Active
MRT ([15]; iv, 2.5 mg/kg, 24 h): 1.94 h
Activity [16]: Non-Toxic
t1/2 ([17]; iv, 2.5 mg/kg, 24 h): 4.6 h
Activity [18]: Non-Toxic
inhibition at 1 µM [1]: 91%
bioavailability [19]: 12.7%
Activity [20]: Non-Toxic
Activity [21]: Active
AUClast [22]: 5547 ng·h/mL
MRT [23]: 4.41 h
CC50 [24]: 4730 nM
Activity [25]: Non-Toxic
Activity [26]: Non-Toxic

CC(=O)Oc1cc(F)c(Cl)cc1C(=O)Nc1ccc(OC(F)(F)F)cc1
t1/2 [27]: 3.57 h
AUClast [28]: 16458 ng·h/mL
solubility [7]: 0.71 µg/mL
Cmax [29]: 4771 ng/mL
F [30]: 37.61%
AUC [31]: 16726 ng·h/mL
MRT [32]: 6.03 h

CCC(CC)COC(=O)[C@H](C)N[P@](=O)(OC[C@H]1O[C@@](C#N)(c2ccc3c(N)ncnn23)[C@H](O)[C@@H]1O)Oc1ccccc1
inhibition at 5 µM [33]: 99%
inhibition at 1 µM [1]: < 10%

O=C(Nc1ccc(C(F)(F)F)cc1)c1cc(Cl)cnc1O
inhibition at 1 µM [1]: 50%

C[C@H](N)C(=O)Oc1cc(F)c(Cl)cc1C(=O)Nc1ccc(OC(F)(F)F)cc1.Cl
AUC(0-inf) ([6]; ICR): 6700 ng·h/mL
AUC(0-t) at 24 h ([8]; ICR): 6670 ng·h/mL
MRT inf ([15]; ICR): 5.02 h
Cmax [34]: 3360 ng/mL
half-life ([17]; ICR): 2.92 h

N#Cc1ccc(Cl)cc1C(=O)Nc1ccc(C(F)(F)F)cc1
inhibition at 1 µM [1]: < 10%
